Tested on: MCF7
Assay: Antiproliferative activity against human MCF7 cells after 72 hrs by MTT assay
Format: functional, cell-based
Conditions: MCF7, 72 h
Method in brief: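 MCF7 breast cancer cells in exponential growth seeded at 8 × 10^3 cells/well and left 24 h to attach. Medium was then switched to serum-free RPMI containing compound at […]. Cells were cultured 72 h at 37 °C in 5% CO2, then given MTT for 4 h and solubilized. A570 was converted to cell number using a hemocytometer-based standard curve. IC50 was obtained by nonlinear regression of log concentration versus cells/well.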

SMILES	IC50
COc1ccc(CC(=O)N2C(=O)SC[C@H]2[C@@]2(OC)C[C@H]3C[C@@H](CC[C@H](C)/C=C\C=C\CC/C(C)=C\C(=O)O3)O2)cc1	15.4 µM
C/C1=C/C(=O)O[C@@H]2C[C@@H](CC[C@H](C)/C=C\C=C\CC1)O[C@@](OCCc1ccccc1)([C@@H]1CSC(=O)N1)C2	10 µM
C/C1=C/C(=O)O[C@@H]2C[C@@H](CC[C@H](C)/C=C\C=C\CC1)O[C@@](OC(=O)c1ccccc1)([C@@H]1CSC(=O)N1)C2	1.92 µM
CO[C@]1([C@@H]2CSC(=O)N2C)C[C@H]2C[C@@H](CC[C@H](C)/C=C\C=C\CC/C(C)=C\C(=O)O2)O1	13.1 µM
CCN1C(=O)SC[C@H]1[C@@]1(OC)C[C@H]2C[C@@H](CC[C@H](C)/C=C\C=C\CC/C(C)=C\C(=O)O2)O1	20.7 µM
CO[C@]1([C@@H]2CSC(=O)N2C2CCCC2)C[C@H]2C[C@@H](CC[C@H](C)/C=C\C=C\CC/C(C)=C\C(=O)O2)O1	5.2 µM
CO[C@]1([C@@H]2CSC(=O)N2CCCO)C[C@H]2C[C@@H](CC[C@H](C)/C=C\C=C\CC/C(C)=C\C(=O)O2)O1	19.2 µM
CO[C@]1([C@@H]2CSC(=O)N2Cc2ccccc2)C[C@H]2C[C@@H](CC[C@H](C)/C=C\C=C\CC/C(C)=C\C(=O)O2)O1	1.28 µM
CO[C@]1([C@@H]2CSC(=O)N2C(=O)c2ccccc2)C[C@H]2C[C@@H](CC[C@H](C)/C=C\C=C\CC/C(C)=C\C(=O)O2)O1	1.82 µM
CCN1C(=O)SC[C@H]1[C@@]1(O)C[C@H]2C[C@@H](CC[C@H](C)/C=C\C=C\CC/C(C)=C\C(=O)O2)O1	1.05 µM
C/C1=C/C(=O)O[C@@H]2C[C@@H](CC[C@H](C)/C=C\C=C\CC1)O[C@@](O)([C@@H]1CSC(=O)N1Cc1ccccc1)C2	1.59 µM
C/C1=C/C(=O)O[C@@H]2C[C@@H](CC[C@H](C)/C=C\C=C\CC1)O[C@@](O)([C@@H]1CSC(=O)N1CO)C2	8.34 µM
CO[C@]1([C@@H]2CSC(=O)N2)C[C@H]2C[C@@H](CC[C@H](C)/C=C\C=C\CC/C(C)=C\C(=O)O2)O1	10.2 µM
C/C1=C/C(=O)O[C@@H]2C[C@@H](CC[C@H](C)/C=C\C=C\CC1)O[C@@](OC(=O)NCCCl)([C@@H]1CSC(=O)N1)C2	17.3 µM
C/C1=C/C(=O)O[C@@H]2C[C@@H](CC[C@H](C)/C=C\C=C\CC1)O[C@@](OC(=O)NCCCCl)([C@@H]1CSC(=O)N1)C2	25.7 µM
C/C1=C/C(=O)O[C@@H]2C[C@@H](CC[C@H](C)/C=C\C=C\CC1)O[C@@](OC(=O)NCCBr)([C@@H]1CSC(=O)N1)C2	19.4 µM
C/C1=C/C(=O)O[C@@H]2C[C@@H](CC[C@H](C)/C=C\C=C\CC1)O[C@@](OC(=O)NCc1ccccc1)([C@@H]1CSC(=O)N1)C2	3.5 µM
C/C1=C/C(=O)O[C@@H]2C[C@@H](CC[C@H](C)/C=C\C=C\CC1)O[C@@](OC(=O)Nc1ccccc1)([C@@H]1CSC(=O)N1)C2	7.69 µM
CO[C@]1([C@@H]2CSC(=O)N2)C[C@H]2C[C@@H](CC[C@H](C)/C=C\CC/C(C)=C\C(=O)O2)O1 [15-METHOXYLATRUNCULIN B]	19.3 µM
CCCCO[C@]1([C@@H]2CSC(=O)N2)C[C@H]2C[C@@H](CC[C@H](C)/C=C\CC/C(C)=C\C(=O)O2)O1 [15-O-BUTYLLATRUNCULIN B]	50.1 µM
CCCCCCCCO[C@]1([C@@H]2CSC(=O)N2)C[C@H]2C[C@@H](CC[C@H](C)/C=C\CC/C(C)=C\C(=O)O2)O1 [15-O-OCTYLLATRUNCULIN B]	50.1 µM
C/C1=C/C(=O)O[C@@H]2C[C@@H](CC[C@H](C)/C=C\C=C\CC1)O[C@@](O)([C@@H]1CSC(=O)N1)C2 [LATRUNCULIN A]	2.08 µM
C/C1=C/C(=O)O[C@@H]2C[C@@H](CC[C@H](C)/C=C\CC1)O[C@@](O)([C@@H]1CSC(=O)N1)C2 [LATRUNCULIN B]	1.91 µM
CC(=O)N1C(=O)SC[C@H]1[C@@]1(O)C[C@H]2C[C@@H](CC[C@H](C)/C=C\CC/C(C)=C\C(=O)O2)O1 [N-ACETYLLATRUNCULIN B]	4.3 µM
C/C1=C/C(=O)O[C@@H]2C[C@@H](CC[C@H](C)/C=C\CC1)O[C@@](O)([C@@H]1CSC(=O)N1CO)C2 [N-HYDROXYMETHYLLATRUNCULIN B]	2.35 µM
